In ChEMBL document CHEMBL4130579, “Sulfur-Containing Aristoloxazines and Other Constituents of the Roots of Aristolochia orbicularis” (2017) one finds MIC and Activity data, which are given here for six molecules.

As a reminder, the MIC is the lowest concentration found to suppress growth. A lower MIC goes with greater potency.

Values after ≈ are worked out from the molar mass of the structure shown. Active and inactive are the calls of the source. The rule behind the calls is not given here.

In test [1] the test system is Staphylococcus aureus. As to the kind of experiment: Antibacterial activity against methicillin-resistant Staphylococcus aureus ATCC 33591 after 24 hrs by broth microdilution method. Format: functional. The following applies: ATCC 33591, 24 h. In outline:
(§1)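 Strains were kept on Mueller-Hinton agar at 4 °C and grown in MH broth at 37 °C for 18 h. Broth microdilution followed NCCLS, with serial dilutions over 0.125–128 μg/mL and an inoculum of 10^5 CFU/mL set by the 0.5 McFarland standard. Plates were incubated at 37 °C for 24 h, then p-iodonitrotetrazolium violet (0.5 mg/mL) was added. MIC was the lowest concentration without red colour.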
Background: In broth dilution the organism is exposed to a series of concentrations in liquid medium.

Test [2] deals with Staphylococcus aureus. As to the kind of experiment: Antibacterial activity against methicillin-sensitive Staphylococcus aureus ATCC 6358 after 24 hrs by broth microdilution method. Type of test: functional. The following applies: ATCC 6358, 24 h. The method, boiled down: as §1
Test [3] deals with Staphylococcus aureus. As to the kind of experiment: Antibacterial activity against methicillin-resistant Staphylococcus aureus ATCC 43300 after 24 hrs by broth microdilution method. Format: functional. Conditions: ATCC 43300, 24 h. In outline:
as §1

In test [4] the test system is Staphylococcus aureus. As to the kind of experiment: Antibacterial activity against beta-lactamase producing methicillin-resistant Staphylococcus aureus ATCC 11632 after 24 hrs by broth microdilution method. Type of test: functional. The following applies: ATCC 11632, 24 h. In outline:
as §1

In a further test the test system is Candida albicans. As to the kind of experiment: Antifungal activity against Candida albicans ATCC 10231 after 24 hrs by agar dilution method. Type of test: functional. The method, boiled down:
(§2)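 Agar dilution on Sabouraud glucose agar with 2-fold dilutions from 128 to 0.5 μg/mL and final DMSO below 2% (v/v). Inocula were spotted with a 0.005 mL loop: C. albicans at 10^5 cells/mL and filamentous fungi at 10^6 spores/mL. Plates were incubated at 29 °C in duplicate, for 24 h (C. albicans, A. niger) or 72 h (dermatophytes).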
In general terms: In agar dilution, organisms are placed on agar that contains the substance at set levels.

Test [5] deals with Trichophyton mentagrophytes. As to the kind of experiment: Antifungal activity against Trichophyton mentagrophytes ATCC 28185 after 72 hrs by agar dilution method. The following applies: ATCC 28185, 72 h. Type of test: functional. The method, boiled down:
as §2

Another test concerns Aspergillus niger. As to the kind of experiment: Antifungal activity against Aspergillus niger ATCC 10335 after 24 hrs by agar dilution method. Conditions: ATCC 10335, 24 h. Type of test: functional. The method, boiled down: as §2
In the next test the test system is Salmonella typhi. As to the kind of experiment: Antibacterial activity against Salmonella typhi ATCC 06539 at 128 ug/ml after 24 hrs by broth microdilution method. Type of test: functional, organism-based. The following applies: Salmonella enterica subsp. enterica serovar Typhi. The method, boiled down: (§3)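 Strains kept on Mueller-Hinton agar at 4 °C, grown in MH broth at 37 °C for 18 h before testing. NCCLS standard broth microdilution, serial dilution over 0.125−128 μg/mL. Inoculum set to 10^5 CFU/mL by 0.5 McFarland standard. Plates incubated at 37 °C for 24 h, then p-iodonitrotetrazolium violet (0.5 mg/mL) added. Red colour marks viable cells; growth at the top concentration scored.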

Another test has as its system Trichophyton rubrum. As to the kind of experiment: Antifungal activity against Trichophyton rubrum ATCC 28188 after 72 hrs by agar dilution method. Format: functional. Conditions: ATCC 28188, 72 h. The method, boiled down: as §2
The next test deals with Proteus mirabilis. As to the kind of experiment: Antibacterial activity against Proteus mirabilis ATCC 43071 at 128 ug/ml after 24 hrs by broth microdilution method. Format: functional, organism-based. In outline: as §3
The next test relates to Escherichia coli. As to the kind of experiment: Antibacterial activity against Escherichia coli ATCC 25922 at 128 ug/ml after 24 hrs by broth microdilution method. Type of test: functional, organism-based. The method, boiled down:
as §3

`CC1(C)S[C@@H]2[C@H](NC(=O)[C@H](N)c3ccccc3)C(=O)N2[C@H]1C(=O)O` [AMPICILLIN]: the minimal inhibitory concentration (MIC) against Staphylococcus aureus [1] turned out to be 128 mg/L (≈ 366 µM); in the test on Staphylococcus aureus [2], 2 mg/L (≈ 5.72 µM); in the test with Staphylococcus aureus [3], 128 mg/L (≈ 366 µM); with Staphylococcus aureus [4], 64 mg/L (≈ 183 µM).

In the test on Candida albicans, NYSTATIN yielded a minimal inhibitory concentration (MIC) of 8 mg/L.

For the molecule `Cc1onc(-c2ccccc2)c1C(=O)N[C@@H]1C(=O)N2[C@@H]1SC(C)(C)[C@@H]2C(=O)O` [OXACILLIN], the minimal inhibitory concentration (MIC) against Staphylococcus aureus [1] worked out at 128 mg/L (≈ 319 µM); with Staphylococcus aureus [2] it was 2 mg/L (≈ 4.98 µM); against Staphylococcus aureus [3], 128 mg/L (≈ 319 µM); against Staphylococcus aureus [4], 32 mg/L (≈ 79.7 µM).

On to `COc1cc2c(=O)onc3c2c(c1OC)-c1cccc(OC)c1[C@@H]3SCC(N)=O`, for which the MIC in the test on Staphylococcus aureus [1] was 0.25 mg/L (≈ 0.603 µM); in [5], 1 mg/L (≈ 2.41 µM); in the test with Aspergillus niger, 25 mg/L (≈ 60.3 µM); with Trichophyton rubrum it was 1 mg/L (≈ 2.41 µM); in the test on Candida albicans (ATCC 10231, 24 h), 25 mg/L (≈ 60.3 µM); with Staphylococcus aureus [2], 0.5 mg/L (≈ 1.21 µM). Besides, the MIC with Staphylococcus aureus [3] and with Staphylococcus aureus [4] was 0.25 mg/L (≈ 0.603 µM) in each case. Further, the result with Salmonella typhi, with Proteus mirabilis and in the test with Escherichia coli was inactive.

Turning to `O=C(N[C@H](CO)[C@H](O)c1ccc([N+](=O)[O-])cc1)C(Cl)Cl` [CHLORAMPHENICOL], the MIC against Staphylococcus aureus [1] was determined as 2 mg/L (≈ 6.19 µM); against Staphylococcus aureus [2] it was 1 mg/L (≈ 3.09 µM); with Staphylococcus aureus [3], 2 mg/L (≈ 6.19 µM); with Staphylococcus aureus [4], 2 mg/L (≈ 6.19 µM).

In the case of `Clc1ccc(COC(Cn2ccnc2)c2ccc(Cl)cc2Cl)c(Cl)c1` (configuration not stated) [MICONAZOLE], the minimum inhibitory concentration (MIC) in test [5] is 2 mg/L (≈ 4.81 µM); against Aspergillus niger, 16 mg/L (≈ 38.4 µM); with Trichophyton rubrum it was 2 mg/L (≈ 4.81 µM).
